Assay results taken from ChEMBL document CHEMBL1148376, “Synthesis, monoamine transporter binding properties, and behavioral pharmacology of a series of 3beta-(substituted phenyl)-2beta-(3'-substituted isoxazol-5-yl)tropanes” (J Med Chem, 2004).
Where “and” joins values, the source holds several entries; their conditions need not be identical. Equal entries are not always repeated. Calls of active or inactive are those of the source. No cut-off for these calls is given here.

Assays:
[1] = test system: Mus musculus; assay: Percent change in locomotor activity in mice at 3 mg/kg i.p. in 2 h.; type: functional; settings: route intraperitoneal
Summary of the method: (§1)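 Mice habituated 1/2 h to photocell activity chambers, then injected ip with compound homogenized in 0.5% methyl cellulose (10 mL/kg); vehicle controls; N = 5 or 6 per dose. Photobeam interruptions recorded in 10-min bins for 4 h, grouped into 1-h bins; one-way ANOVA with Newman-Keuls post hoc test (p < 0.05).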

[2] = molecular target: T1, Sodium-dependent serotonin transporter (Rattus norvegicus, UniProt P31652); assay: Binding affinity towards serotonin transporter 5-HTT was determined using [3H]paroxetine radioligand.
T1 sequence (P31652 whole entry): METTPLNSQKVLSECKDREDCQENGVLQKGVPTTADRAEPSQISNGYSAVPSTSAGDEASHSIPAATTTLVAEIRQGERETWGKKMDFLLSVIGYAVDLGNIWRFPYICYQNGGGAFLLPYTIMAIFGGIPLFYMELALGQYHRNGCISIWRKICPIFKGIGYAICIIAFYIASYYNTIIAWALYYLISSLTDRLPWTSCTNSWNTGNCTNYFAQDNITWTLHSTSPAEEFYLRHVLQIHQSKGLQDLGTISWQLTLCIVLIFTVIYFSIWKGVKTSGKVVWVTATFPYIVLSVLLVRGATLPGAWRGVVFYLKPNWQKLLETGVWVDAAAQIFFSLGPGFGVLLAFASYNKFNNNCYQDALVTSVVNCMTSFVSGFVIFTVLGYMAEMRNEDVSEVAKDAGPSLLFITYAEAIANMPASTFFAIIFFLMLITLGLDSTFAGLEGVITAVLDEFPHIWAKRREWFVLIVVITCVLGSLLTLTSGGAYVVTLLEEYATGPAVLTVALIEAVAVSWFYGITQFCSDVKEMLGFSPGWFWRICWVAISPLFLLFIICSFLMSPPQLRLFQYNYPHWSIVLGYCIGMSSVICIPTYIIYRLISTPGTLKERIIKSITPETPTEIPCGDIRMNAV
Summary of the method: (§2)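 Competition binding at the 5-HTT with 0.2 nM [3H]paroxetine (final concentration). Other procedures follow earlier published methods.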

[3] = molecular target: Sodium-dependent dopamine transporter (Rattus norvegicus, UniProt P23977); assay: Inhibitory concentration required to inhibit dopamine transporter DAT was determined by using [3H]WIN-35428 radioligand
Sequence of Sodium-dependent dopamine transporter (P23977 whole entry): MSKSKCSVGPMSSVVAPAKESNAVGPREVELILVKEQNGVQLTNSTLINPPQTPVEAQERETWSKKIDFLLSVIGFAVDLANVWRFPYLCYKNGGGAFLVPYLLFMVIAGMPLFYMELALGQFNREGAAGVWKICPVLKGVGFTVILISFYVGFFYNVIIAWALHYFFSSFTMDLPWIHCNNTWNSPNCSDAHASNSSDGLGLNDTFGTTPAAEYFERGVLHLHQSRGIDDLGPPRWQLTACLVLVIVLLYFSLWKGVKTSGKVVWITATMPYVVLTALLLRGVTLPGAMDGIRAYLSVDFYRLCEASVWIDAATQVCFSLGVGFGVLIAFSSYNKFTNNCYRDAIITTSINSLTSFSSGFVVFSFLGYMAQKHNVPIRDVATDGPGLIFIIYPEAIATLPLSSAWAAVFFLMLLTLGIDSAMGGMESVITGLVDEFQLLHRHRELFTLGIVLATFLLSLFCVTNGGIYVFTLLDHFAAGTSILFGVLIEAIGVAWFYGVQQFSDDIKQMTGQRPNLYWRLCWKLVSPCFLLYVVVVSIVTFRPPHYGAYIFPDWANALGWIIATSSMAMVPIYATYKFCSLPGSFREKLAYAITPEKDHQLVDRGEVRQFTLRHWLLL
Summary of the method: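 Competition binding at the DAT with 0.5 nM [3H]WIN35,428 (final concentration). Other procedures follow earlier published methods.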

[4] = test system: Rattus norvegicus; assay: Drug discrimination effect of compound in rats, expressed as percent of rats choosing the cocaine lever at dose 0.3 mg/kg (ip); type: functional
[5] = test system: Rattus norvegicus; assay: Effective dose for drug discrimination effect in rat (ip); type: functional
Summary of the method: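 Cocaine-trained rat drug discrimination, FR10, 10-min sessions. Compound in 0.5% methyl cellulose given ip 15 min before session, usually to 7-8 rats per dose. Doses were raised from ≤20% to ≥80% cocaine-lever choice, capped at 30 mg/kg, >50% loss of pressing, or side effects.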

[6] = molecular target: T1, Sodium-dependent serotonin transporter; assay: Inhibitory concentration required to inhibit serotonin transporter 5-HTT was determined by using [3H]paroxetine radioligand; summary of the method: as §2
[7] = species: Mus musculus; assay: Hour 1 ratio to cocaine was determined for locomotor activity in mice; type: functional
[8] = molecular target: T2, Norepinephrine transporter (Rattus norvegicus, UniProt Q9WTR4); assay: Inhibition of norepinephrine transporter (NET) determined using [3H]nisoxetine radioligand.
T2 sequence (Q9WTR4 whole entry): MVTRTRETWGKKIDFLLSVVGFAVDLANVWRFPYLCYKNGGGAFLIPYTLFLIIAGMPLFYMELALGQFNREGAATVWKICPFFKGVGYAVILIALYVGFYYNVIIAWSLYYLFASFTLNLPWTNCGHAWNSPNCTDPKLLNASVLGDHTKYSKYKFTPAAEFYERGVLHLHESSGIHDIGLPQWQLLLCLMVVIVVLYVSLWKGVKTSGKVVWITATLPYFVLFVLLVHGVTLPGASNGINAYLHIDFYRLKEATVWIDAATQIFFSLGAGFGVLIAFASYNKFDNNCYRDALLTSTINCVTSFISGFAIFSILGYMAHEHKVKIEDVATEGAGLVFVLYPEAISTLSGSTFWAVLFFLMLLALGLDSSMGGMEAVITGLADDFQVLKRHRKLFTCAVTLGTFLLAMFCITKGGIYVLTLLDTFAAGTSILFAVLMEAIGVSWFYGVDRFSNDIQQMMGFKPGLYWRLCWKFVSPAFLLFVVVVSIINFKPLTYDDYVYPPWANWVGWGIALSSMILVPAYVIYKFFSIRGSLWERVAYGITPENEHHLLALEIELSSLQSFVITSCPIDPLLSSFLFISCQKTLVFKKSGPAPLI
Summary of the method: (§3)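 Competition binding at the NET with 0.5 nM [3H]nisoxetine (final concentration). Other procedures follow earlier published methods.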

[9] = test system: Mus musculus; assay: Percent change locomotor activity in mice at 1 mg/kg i.p. in 3 h.; type: functional; settings: route intraperitoneal; summary of the method: as §1
[10] = species: Mus musculus; assay: Effective dose for locomotor activity in mice in the peak hour.; type: functional
[11] = test system: Mus musculus; assay: Percent change from vehicle in locomotor activity in mice at 0.3 mg/kg (ip) in 4 h; type: functional
[12] = test system: Rattus norvegicus; assay: Drug discrimination effect of compound in rats, expressed as percent of rats choosing the cocaine lever at dose 1.7 mg/kg (ip); type: functional
[13] = test system: Mus musculus; assay: Percent change from vehicle in locomotor activity in mice at 0.3 mg/kg (ip) in 2 h; type: functional
[14] = test system: Mus musculus; assay: Percent change in locomotor activity in mice at 1 mg/kg i.p. in 1 h.; type: functional; settings: route intraperitoneal
[15] = test system: Mus musculus; assay: Percent change in locomotor activity in mice at 1 mg/kg i.p. in 4 h.; type: functional; settings: route intraperitoneal; summary of the method: as §1
[16] = test system: Mus musculus; assay: Percent change in locomotor activity in mice at 1 mg/kg i.p. in 2 h.; type: functional; settings: route intraperitoneal; summary of the method: as §1
[17] = test system: Rattus norvegicus; assay: Drug discrimination effect of compound in rats, expressed as percent of rats choosing the cocaine lever at dose 1 mg/kg (ip); type: functional
[18] = test system: Mus musculus; assay: Percent change in locomotor activity in mice at 3 mg/kg i.p. in 1 h.; type: functional; settings: route intraperitoneal; summary of the method: as §1
[19] = test system: Mus musculus; assay: Percent change from vehicle in locomotor activity in mice at 0.3 mg/kg (ip) in 3 h; type: functional
[20] = molecular target: T2, Norepinephrine transporter; assay: Binding affinity towards norepinephrine transporter was determined using [3H]nisoxetine radioligand.; summary of the method: as §3
[21] = test system: Mus musculus; assay: Percent change from vehicle in locomotor activity in mice at 0.3 mg/kg (ip) in 1 h; type: functional
[22] = test system: Mus musculus; assay: Percent change in locomotor activity in mice at 3 mg/kg i.p. in 3 h.; type: functional; settings: route intraperitoneal; summary of the method: as §1
[23] = test system: Rattus norvegicus; assay: Drug discrimination effect of compound in rats, expressed as percent of rats choosing the cocaine lever at dose 0.56 mg/kg (ip); type: functional
[24] = test system: Mus musculus; assay: Percent change in locomotor activity in mice at 3 mg/kg i.p. in 4 h.; type: functional; settings: route intraperitoneal; summary of the method: as §1
[25] = test system: Mus musculus; assay: Percent change from vehicle in locomotor activity in mice at 10 mg/kg (ip) in 1 h; type: functional
[26] = test system: Mus musculus; assay: Percent change from vehicle in locomotor activity in mice at 30 mg/kg (ip) in 4 h; type: functional
[27] = test system: Mus musculus; assay: Percent change from vehicle in locomotor activity in mice at 10 mg/kg (ip) in 2 h; type: functional
[28] = test system: Mus musculus; assay: Percent change from vehicle in locomotor activity in mice at 30 mg/kg (ip) in 1 h; type: functional
[29] = test system: Mus musculus; assay: Percent change from vehicle in locomotor activity in mice at 30 mg/kg (ip) in 3 h; type: functional
[30] = species: Mus musculus; assay: Effective dose was evaluated for locomotor activity in mice in the peak hour; No stimulation; type: functional, organism-based
[31] = test system: Mus musculus; assay: Percent change from vehicle in locomotor activity in mice at 10 mg/kg (ip) in 4 h; type: functional
[32] = test system: Rattus norvegicus; assay: Drug discrimination effect of compound in rats, expressed as percent of rats choosing the cocaine lever at dose 30 mg/kg (ip); type: functional
[33] = test system: Rattus norvegicus; assay: Drug discrimination effect of compound in rats, expressed as percent of rats choosing the cocaine lever at dose 3 mg/kg (ip); type: functional
[34] = test system: Mus musculus; assay: Percent change from vehicle in locomotor activity in mice at 30 mg/kg (ip) in 2 h; type: functional
[35] = test system: Mus musculus; assay: Percent change from vehicle in locomotor activity in mice at 10 mg/kg (ip) in 3 h; type: functional
[36] = test system: Rattus norvegicus; assay: Drug discrimination effect of compound in rats, expressed as percent of rats choosing the cocaine lever at dose 10 mg/kg (ip); type: functional
[37] = test system: Rattus norvegicus; assay: Drug discrimination effect of compound in rats, expressed as percent of rats choosing the cocaine lever at dose 0.1 mg/kg (ip); type: functional
[38] = test system: Rattus norvegicus; assay: Drug discrimination effect of compound in rats, expressed as percent of rats choosing the cocaine lever at dose 0.17 mg/kg (ip); type: functional
[39] = test system: Rattus norvegicus; assay: Drug discrimination effect of compound in rats, expressed as percent of rats choosing the cocaine lever at dose 17 mg/kg (ip); type: functional
[40] = test system: Rattus norvegicus; assay: Drug discrimination effect of compound in rats, expressed as percent of rats choosing the cocaine lever at dose 5.6 mg/kg (ip); type: functional

SMILES	Change [1]	Ki [2]	IC50 [3]	Drug discrimination effect [4]	ED50 [5]	IC50 [6]	Ratio [7]	IC50 [8]	Change [9]	ED50 [10]	Change [11]	Change [13]	Change [14]	Change [15]	Change [18]	Change [19]	Ki [20]	Change [21]	Change [22]	Change [24]	further results
CCc1cc(C2C(c3ccc(C)cc3)CC3CCC2N3C)on1 (stereo not drawn)	893%	582 nM	1.62 nM	0%	0.82 mg/kg	6400 nM	1.4	299 nM	222%	0.9 mg/kg	-72%	99%	449%	48%	613%	173%	180 nM	34%	725%	81%	Drug discrimination effect [12]: 100%; Change [16]: 489%; Drug discrimination effect [17]: 75%; Drug discrimination effect [23]: 14%
Cc1ccc(C2CC3CCC(C2c2cc(-c4ccc(Cl)cc4)no2)N3C)cc1 (stereo not drawn)	39%		8.74 nM			> 100000 nM		6980 nM	33%		45%	-20%	5%		30%	-58%	3990 nM	-35%	7%	-1%	Change [25]: -1%; Change [26]: 52%; Change [27]: -3%; Change [28]: -26%; Change [29]: 79%; ED50 [30]: inactive; Change [31]: -20%; Drug discrimination effect [32]: 0%; Drug discrimination effect [33]: 13%; Change ([15]; 1 mg/kg): 24% and 27%; Drug discrimination effect [17]: 0%; Change [34]: 38%; Change [35]: -45%; Drug discrimination effect [36]: 0%
Cc1ccc(C2CC3CCC(C2c2ccno2)N3C)cc1 (stereo not drawn)	666%	38 nM	1.37 nM	83%	0.19 mg/kg	414 nM			48%	1 mg/kg	-28%	-12%	319%	-32%	698%	136%		-13%	571%	125%	Drug discrimination effect [37]: 0%; Change [16]: 214%; Drug discrimination effect [17]: 100%; Drug discrimination effect [38]: 43%
Cc1ccc(C2CC3CCC(C2c2cc(C)no2)N3C)cc1 (stereo not drawn)	552%	348 nM	0.93 nM	83%	0.28 mg/kg		1.1	254 nM	392%	1.1 mg/kg	48%	156%	341%	78%	478%	75%	153 nM	140%	986%	221%	Drug discrimination effect [37]: 13%; Change [16]: 413%; Drug discrimination effect [38]: 0%
Cc1ccc(C2CC3CCC(C2c2cc(-c4ccc(F)cc4)no2)N3C)cc1 (stereo not drawn)	80%		6.45 nM		7.27 mg/kg	> 100000 nM	0.4	917 nM		6.3 mg/kg					105%		552 nM		148%	140%	Change [25]: 117%; Change [26]: 179%; Change [27]: 268%; Change [28]: 192%; Change [29]: 387%; Change [31]: 148%; Drug discrimination effect [39]: 88%; Drug discrimination effect [40]: 25%; Drug discrimination effect [12]: 0%; Change [34]: 383%; Change [35]: 84%; Drug discrimination effect [36]: 25%
